In data set [1] the target is Phosphatidylinositol 4,5-bisphosphate 3-kinase catalytic subunit gamma isoform (Homo sapiens, UniProt P48736). The data set can be described thus: Inhibition of PI3Kgamma.
The nature of data set [2]: Drug metabolism in mouse liver microsomes after 20 mins. Conditions: read-out: Drug metabolism. In kind it is ADME, Microsome. Summed up: (§1)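 Liver microsomes (human or mouse) incubated with compound for 20 min; %lability reported as % of compound metabolized.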
Data set [3] deals with Cytochrome P450 3A4 (Homo sapiens, UniProt P08684). The data set can be described thus: Inhibition of human recombinant CYP3A4. In kind it is ADME.
In data set [4] the target is Serine/threonine-protein kinase mTOR (Homo sapiens, UniProt P42345). The data set can be described thus: Inhibition of mTOR.
A short description of data set [5]: Drug metabolism in human liver microsomes after 20 mins. The format is ADME, Microsome. The settings on record: read-out: Drug metabolism. The method in brief:
as §1

The nature of data set [6]: Apparent permeability across human Caco2/TC7 cells. In kind it is ADME, cell-based. The settings on record: Caco-2. Summed up:
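Caco-2 TC7 clone monolayers; transport measured in both apical-to-basolateral and basolateral-to-apical directions, giving Papp (nm/s) and an efflux ratio.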

Data set [7] can be described thus: Equilibrium solubility of the compound in phosphate buffer at pH 7.4 after 16 hrs by HPLC analysis. In kind it is physicochemical.
Data set [8] is described as follows: Inhibition of Akt phosphorylation at S473 in PTEN deficient human PC3 cells. The settings on record: PC-3. The format is cell-based.
Data set [9] can be described thus: Oral bioavailability in SCID mouse at 10 mg/kg. In kind it is ADME, organism-based. Conditions: in vivo.
Data set [10] can be described thus: Drug uptake in PTEN deficient human PC3 cells xenografted SCID mouse tumor at 244 mg/kg, po administered as suspension after 6 hrs. In kind it is ADME, organism-based, Neoplasm, PC-3. More on the design: dose 244 mg/kg, route oral. The settings on record: tumor (PC3 xenograft), read-out: Drug uptake. The method in brief:
(§2)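 SCID mice bearing PTEN-deficient PC3 prostate tumor xenografts given a single oral dose, either 30 mg/kg in solution or 244 mg/kg in suspension; drug levels in plasma and tumor measured at 1 and 6 h after dosing.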

The test system of data set [11] is Mus musculus. Nature of the data set: Inhibition of Akt phosphorylation at S473 in PTEN deficient human PC3 cells xenografted SCID mouse tumor at 244 mg/kg, po administered as suspension after 6 hrs. The settings on record: PC-3, 6 h. The format is functional.
The nature of data set [12]: Drug uptake in PTEN deficient human PC3 cells xenografted SCID mouse tumor at 244 mg/kg, po administered as suspension after 1 hr. The format is ADME, organism-based, Neoplasm, PC-3. More on the design: dose 244 mg/kg, route oral. Conditions: tumor (PC3 xenograft), read-out: Drug uptake. The method in brief: as §2
Data set [13] can be described thus: Terminal elimination half life in SCID mouse at 10 mg/kg, po. In kind it is ADME, organism-based. More on the design: dose 10 mg/kg, route oral. The settings on record: in vivo, read-out: beta t1/2 (converted).
Data set [14] can be described thus: Plasma concentration in SCID mouse xenografted with PTEN deficient human PC3 cells at 244 mg/kg, po administered as suspension after 6 hrs. In kind it is ADME, organism-based, PC-3. More on the design: dose 244 mg/kg, route oral. Summed up:
as §2

A short description of data set [15]: Drug uptake in PTEN deficient human PC3 cells xenografted SCID mouse tumor at 30 mg/kg, po administered as solution after 6 hrs. In kind it is ADME, organism-based, Neoplasm, PC-3. Details: dose 30 mg/kg, route oral. Conditions: tumor (PC3 xenograft), read-out: Drug uptake. The method in brief: as §2
The nature of data set [16]: Volume of distribution at steady state in SCID mouse at 3 mg/kg, iv. The format is ADME, organism-based. Details: dose 3 mg/kg, route intravenous. Conditions: in vivo, read-out: Vdss.
Data set [17] relates to Mus musculus. Nature of the data set: Inhibition of Akt phosphorylation at T308 in PTEN deficient human PC3 cells xenografted SCID mouse tumor at 30 mg/kg, po administered as solution after 6 hrs. The settings on record: PC-3, 6 h. The format is functional.
The target of data set [18] is Phosphatidylinositol 4,5-bisphosphate 3-kinase catalytic subunit alpha isoform (Homo sapiens, UniProt P42336). The data set can be described thus: Inhibition of PI3Kalpha.
The test system of data set [19] is Mus musculus. Nature of the data set: Inhibition of Akt phosphorylation at T308 in PTEN deficient human PC3 cells xenografted SCID mouse tumor at 244 mg/kg, po administered as suspension after 6 hrs. In kind it is functional. Conditions: PC-3, 6 h.
Data set [20] deals with Phosphatidylinositol 4,5-bisphosphate 3-kinase catalytic subunit beta isoform (Homo sapiens, UniProt P42338). The data set can be described thus: Inhibition of PI3Kbeta.
Data set [21] can be described thus: Drug uptake in PTEN deficient human PC3 cells xenografted SCID mouse tumor at 30 mg/kg, po administered as solution after 1 hr. Conditions: tumor (PC3 xenograft), read-out: Drug uptake. Details: dose 30 mg/kg, route oral. In kind it is ADME, organism-based, Neoplasm, PC-3. Summed up:
as §2

Data set [22] in a line: Plasma concentration in SCID mouse xenografted with PTEN deficient human PC3 cells at 30 mg/kg, po administered as solution after 6 hrs. The format is ADME, organism-based, PC-3. More on the design: dose 30 mg/kg, route oral. Summed up: as §2
Data set [23] concerns Mus musculus. The data set can be described thus: Inhibition of Akt phosphorylation at S473 in PTEN deficient human PC3 cells xenografted SCID mouse tumor at 30 mg/kg, po administered as solution after 1 hr. In kind it is functional. The settings on record: PC-3, 1 h.
The subject of data set [24] is Mus musculus. The data set can be described thus: Inhibition of Akt phosphorylation at T308 in PTEN deficient human PC3 cells xenografted SCID mouse tumor at 30 mg/kg, po administered as solution after 1 hr. The format is functional. The settings on record: PC-3, 1 h.
Data set [25] can be described thus: Plasma concentration in SCID mouse xenografted with PTEN deficient human PC3 cells at 244 mg/kg, po administered as suspension after 1 hr. The format is ADME, organism-based, PC-3. More on the design: dose 244 mg/kg, route oral. Summed up: as §2
The test system of data set [26] is Mus musculus. Nature of the data set: Inhibition of Akt phosphorylation at T308 in PTEN deficient human PC3 cells xenografted SCID mouse tumor at 244 mg/kg, po administered as suspension after 1 hr. Conditions: PC-3, 1 h. The format is functional.
The test system of data set [27] is Mus musculus. The data set can be described thus: Inhibition of Akt phosphorylation at S473 in PTEN deficient human PC3 cells xenografted SCID mouse tumor at 30 mg/kg, po administered as solution after 6 hrs. The format is functional. The settings on record: PC-3, 6 h.
Data set [28] has as its system Mus musculus. The data set can be described thus: Inhibition of Akt phosphorylation at S473 in PTEN deficient human PC3 cells xenografted SCID mouse tumor at 244 mg/kg, po administered as suspension after 1 hr. In kind it is functional. Conditions: PC-3, 1 h.
Data set [29] addresses T1, Phosphatidylinositol 4,5-bisphosphate 3-kinase catalytic subunit delta isoform (Homo sapiens, UniProt O00329).
T1 sequence (O00329 whole entry): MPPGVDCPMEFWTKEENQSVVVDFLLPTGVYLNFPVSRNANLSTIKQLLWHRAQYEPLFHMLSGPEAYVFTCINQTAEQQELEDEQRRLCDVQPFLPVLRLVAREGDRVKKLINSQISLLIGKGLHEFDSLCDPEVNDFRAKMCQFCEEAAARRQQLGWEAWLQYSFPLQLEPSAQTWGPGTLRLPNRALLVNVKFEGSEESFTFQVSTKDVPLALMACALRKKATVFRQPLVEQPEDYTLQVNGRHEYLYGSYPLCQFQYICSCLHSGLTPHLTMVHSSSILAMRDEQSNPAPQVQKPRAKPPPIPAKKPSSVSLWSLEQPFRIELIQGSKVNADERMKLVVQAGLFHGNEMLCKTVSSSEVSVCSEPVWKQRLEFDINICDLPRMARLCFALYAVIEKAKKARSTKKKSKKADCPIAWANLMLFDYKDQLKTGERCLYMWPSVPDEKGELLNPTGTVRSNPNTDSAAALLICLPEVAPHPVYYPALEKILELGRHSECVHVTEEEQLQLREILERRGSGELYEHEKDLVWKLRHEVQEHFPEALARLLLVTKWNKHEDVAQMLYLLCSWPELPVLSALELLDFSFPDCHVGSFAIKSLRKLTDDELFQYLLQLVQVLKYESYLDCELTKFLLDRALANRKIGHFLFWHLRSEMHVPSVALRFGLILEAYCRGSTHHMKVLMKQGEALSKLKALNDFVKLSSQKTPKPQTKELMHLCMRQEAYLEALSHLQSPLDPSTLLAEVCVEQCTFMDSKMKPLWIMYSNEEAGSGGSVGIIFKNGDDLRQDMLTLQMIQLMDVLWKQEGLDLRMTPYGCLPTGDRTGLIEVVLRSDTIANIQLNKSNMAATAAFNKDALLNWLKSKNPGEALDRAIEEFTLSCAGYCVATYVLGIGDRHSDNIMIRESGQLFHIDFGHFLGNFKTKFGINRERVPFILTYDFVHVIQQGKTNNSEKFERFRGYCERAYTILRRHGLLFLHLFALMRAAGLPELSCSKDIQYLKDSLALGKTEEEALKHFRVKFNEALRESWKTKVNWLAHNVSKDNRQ
The data set can be described thus: Inhibition of PI3Kdelta.

Data set [30] deals with Mus musculus. The data set can be described thus: Hepatic clearance in SCID mouse at 3 mg/kg, iv. In kind it is ADME, organism-based, Liver. Details: dose 3 mg/kg, route intravenous. The settings on record: in vivo.
Data set [31] is described as follows: Plasma concentration in SCID mouse xenografted with PTEN deficient human PC3 cells at 30 mg/kg, po administered as solution after 1 hr. The format is ADME, organism-based, PC-3. More on the design: dose 30 mg/kg, route oral. The method in brief:
as §2

Data set [32] can be described thus: Efflux ratio of permeability […] in human Caco2/TC7 cells. The format is ADME, cell-based. Summed up: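 Caco-2 TC7 clone cells grown as a monolayer; compound transport measured in both directions, apical to basolateral (A–B) and basolateral to apical (B–A); apparent permeability (Papp) read out, and efflux ratio derived from the two directional measurements.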

Structures are written as SMILES. Values after ≈ are worked out from the molar mass of the structure shown.

Chain of Phosphatidylinositol 4,5-bisphosphate 3-kinase catalytic subunit gamma isoform (P48736 whole entry, canonical isoform): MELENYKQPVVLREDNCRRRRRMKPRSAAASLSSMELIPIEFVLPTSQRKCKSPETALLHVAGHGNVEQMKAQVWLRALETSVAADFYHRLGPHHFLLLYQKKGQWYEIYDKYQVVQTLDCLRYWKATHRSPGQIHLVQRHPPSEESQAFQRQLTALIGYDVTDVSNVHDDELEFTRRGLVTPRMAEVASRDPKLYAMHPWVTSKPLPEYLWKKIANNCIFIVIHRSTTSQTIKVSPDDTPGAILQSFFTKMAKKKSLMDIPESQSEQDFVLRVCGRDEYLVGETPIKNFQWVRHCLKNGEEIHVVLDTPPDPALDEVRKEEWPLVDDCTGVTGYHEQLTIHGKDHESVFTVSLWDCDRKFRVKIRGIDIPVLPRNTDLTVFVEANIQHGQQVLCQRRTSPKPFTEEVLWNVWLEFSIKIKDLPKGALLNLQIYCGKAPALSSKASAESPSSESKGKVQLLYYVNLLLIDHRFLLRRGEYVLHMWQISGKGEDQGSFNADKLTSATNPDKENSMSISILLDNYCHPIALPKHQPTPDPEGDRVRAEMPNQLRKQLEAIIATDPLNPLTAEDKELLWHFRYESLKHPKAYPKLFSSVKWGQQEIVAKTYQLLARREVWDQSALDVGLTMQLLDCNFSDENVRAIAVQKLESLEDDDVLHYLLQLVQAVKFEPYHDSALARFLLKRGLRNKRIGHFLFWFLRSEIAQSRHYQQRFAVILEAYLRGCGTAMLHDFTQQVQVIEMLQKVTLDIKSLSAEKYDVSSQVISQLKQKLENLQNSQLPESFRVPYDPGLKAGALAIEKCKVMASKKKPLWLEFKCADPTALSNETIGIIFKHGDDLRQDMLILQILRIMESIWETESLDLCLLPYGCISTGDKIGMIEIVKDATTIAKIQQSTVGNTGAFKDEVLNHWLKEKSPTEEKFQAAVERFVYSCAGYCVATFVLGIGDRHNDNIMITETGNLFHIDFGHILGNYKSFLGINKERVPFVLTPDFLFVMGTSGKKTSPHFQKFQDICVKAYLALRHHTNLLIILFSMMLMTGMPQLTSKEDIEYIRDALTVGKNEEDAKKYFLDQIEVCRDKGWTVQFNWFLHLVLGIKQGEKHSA
Chain of Cytochrome P450 3A4 (P08684 whole entry): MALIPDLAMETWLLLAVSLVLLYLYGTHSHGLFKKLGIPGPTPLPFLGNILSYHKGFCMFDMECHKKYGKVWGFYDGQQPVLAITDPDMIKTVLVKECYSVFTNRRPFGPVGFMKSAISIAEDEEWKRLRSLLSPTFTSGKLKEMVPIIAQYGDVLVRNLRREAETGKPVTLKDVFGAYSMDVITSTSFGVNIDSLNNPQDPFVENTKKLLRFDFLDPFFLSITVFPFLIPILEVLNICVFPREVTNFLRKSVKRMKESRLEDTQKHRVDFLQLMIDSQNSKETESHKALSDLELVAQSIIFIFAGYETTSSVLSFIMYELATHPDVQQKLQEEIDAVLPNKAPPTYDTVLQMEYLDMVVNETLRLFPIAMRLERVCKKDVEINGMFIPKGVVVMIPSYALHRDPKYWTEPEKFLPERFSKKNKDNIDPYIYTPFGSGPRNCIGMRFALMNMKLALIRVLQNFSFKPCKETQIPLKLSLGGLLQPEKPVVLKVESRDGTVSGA
Chain of Phosphatidylinositol 4,5-bisphosphate 3-kinase catalytic subunit beta isoform (P42338 whole entry, canonical isoform): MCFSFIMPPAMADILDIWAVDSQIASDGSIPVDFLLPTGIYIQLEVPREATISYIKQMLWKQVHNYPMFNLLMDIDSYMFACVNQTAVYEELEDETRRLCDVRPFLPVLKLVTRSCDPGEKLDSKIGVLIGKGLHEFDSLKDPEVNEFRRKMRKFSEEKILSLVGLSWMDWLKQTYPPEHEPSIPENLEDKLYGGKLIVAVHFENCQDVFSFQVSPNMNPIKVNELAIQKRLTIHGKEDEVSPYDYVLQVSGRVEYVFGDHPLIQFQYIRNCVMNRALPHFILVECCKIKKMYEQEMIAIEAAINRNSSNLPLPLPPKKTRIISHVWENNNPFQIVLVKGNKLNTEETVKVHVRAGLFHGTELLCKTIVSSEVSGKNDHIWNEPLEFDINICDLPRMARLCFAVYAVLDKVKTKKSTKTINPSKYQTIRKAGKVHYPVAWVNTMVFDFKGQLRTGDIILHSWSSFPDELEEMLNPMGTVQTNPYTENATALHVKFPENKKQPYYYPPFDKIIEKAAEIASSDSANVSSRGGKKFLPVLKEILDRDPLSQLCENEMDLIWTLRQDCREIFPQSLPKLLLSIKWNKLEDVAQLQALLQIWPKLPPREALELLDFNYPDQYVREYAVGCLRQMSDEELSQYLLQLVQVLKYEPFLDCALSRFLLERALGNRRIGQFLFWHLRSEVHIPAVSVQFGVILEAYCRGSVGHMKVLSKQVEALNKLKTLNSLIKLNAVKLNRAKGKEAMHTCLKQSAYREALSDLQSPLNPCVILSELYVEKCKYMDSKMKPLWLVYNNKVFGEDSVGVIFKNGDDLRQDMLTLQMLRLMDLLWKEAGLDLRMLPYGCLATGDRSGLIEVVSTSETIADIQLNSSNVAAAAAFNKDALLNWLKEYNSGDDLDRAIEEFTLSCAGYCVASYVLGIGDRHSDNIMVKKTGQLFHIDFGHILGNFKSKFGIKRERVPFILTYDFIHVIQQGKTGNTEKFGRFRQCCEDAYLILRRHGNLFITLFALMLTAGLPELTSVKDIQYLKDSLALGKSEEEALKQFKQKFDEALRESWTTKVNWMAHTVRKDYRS
Chain of Phosphatidylinositol 4,5-bisphosphate 3-kinase catalytic subunit alpha isoform (P42336 whole entry, canonical isoform): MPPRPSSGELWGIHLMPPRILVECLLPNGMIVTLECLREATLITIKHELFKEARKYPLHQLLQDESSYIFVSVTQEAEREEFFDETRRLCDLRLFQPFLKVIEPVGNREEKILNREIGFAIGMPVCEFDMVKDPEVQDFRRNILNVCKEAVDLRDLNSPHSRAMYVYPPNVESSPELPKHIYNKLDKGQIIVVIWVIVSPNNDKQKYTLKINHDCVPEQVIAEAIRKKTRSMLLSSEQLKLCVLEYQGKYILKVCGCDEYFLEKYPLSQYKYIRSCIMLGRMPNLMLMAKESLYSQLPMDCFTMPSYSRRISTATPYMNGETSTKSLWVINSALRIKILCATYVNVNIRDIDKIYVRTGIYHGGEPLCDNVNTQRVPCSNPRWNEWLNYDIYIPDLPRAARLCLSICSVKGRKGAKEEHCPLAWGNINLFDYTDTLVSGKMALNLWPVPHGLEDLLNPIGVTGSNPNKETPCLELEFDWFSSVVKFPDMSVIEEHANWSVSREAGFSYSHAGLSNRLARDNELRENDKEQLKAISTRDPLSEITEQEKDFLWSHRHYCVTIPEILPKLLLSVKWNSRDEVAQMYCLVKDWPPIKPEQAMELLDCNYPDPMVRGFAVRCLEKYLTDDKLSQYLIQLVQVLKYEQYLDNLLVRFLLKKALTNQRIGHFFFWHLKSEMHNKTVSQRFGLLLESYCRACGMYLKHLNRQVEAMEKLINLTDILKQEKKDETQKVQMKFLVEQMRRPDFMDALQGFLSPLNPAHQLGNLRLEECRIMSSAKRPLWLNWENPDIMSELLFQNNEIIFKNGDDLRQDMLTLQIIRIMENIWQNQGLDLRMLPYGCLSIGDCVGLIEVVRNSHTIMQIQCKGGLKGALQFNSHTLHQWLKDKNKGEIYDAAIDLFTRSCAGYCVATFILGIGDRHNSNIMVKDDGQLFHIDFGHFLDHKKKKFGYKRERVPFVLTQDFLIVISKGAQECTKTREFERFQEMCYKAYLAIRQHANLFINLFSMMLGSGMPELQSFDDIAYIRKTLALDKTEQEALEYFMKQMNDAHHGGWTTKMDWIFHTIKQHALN

Turning to `O=C(Cc1nc(N2CCOCC2)cc(=O)[nH]1)Nc1ccccc1`, the 50% inhibitory concentration (IC50) was > 10 µM in data set [1], > 40 µM in data set [3], > 10 µM in data set [4] and 68 nM in data set [8]. Moreover, the values for the metabolised at 20 min in [2] and in data set [5] were 4% and 44%, respectively. Further, the Papp in data set [6] was 0.5 ×10⁻⁶ cm/s. Besides, in data set [7], the thermodynamic solubility at 16 h amounted to 73 µM (≈ 22.9 µg/mL).

Regarding `Cn1c(CC(=O)Nc2ccc(F)c(Cl)c2)nc(N2CCOCC2)cc1=O`, the bioavailability in data set [9] came out at 52%. Also, the concentration at 6 h in data set [10] is 1700 nM; in data set [14] it was 1600 nM; in [15], 1000 nM; in [22] it was 400 nM. For the same molecule, the inhibition in vivo at 244 mg/kg came out at 0% in [11], 0% in data set [19], 63% in data set [26] and 73% in [28]. In addition, the concentration at 1 h came out at 6 µM in data set [12], 11 µM in [21], 4.5 µM in data set [25] and 10 µM in data set [31]. Also, the IC50 was 8.28 µM in data set [1]; > 40 µM in [3]; > 10 µM in data set [18]; 42 nM in data set [20]; 2210 nM in [29]; 79 nM in data set [8]. The metabolised at 20 min in [2] stood at 12%; in [5], 44%. Also, in data set [13], the half-life was 84 min. In [16], the Vd came to 1.3 L/kg. Also, the inhibition in vivo at 30 mg/kg in data set [17] is 23%; in [23], 91%; in data set [24], 86%; in [27], 0%. In addition, the Papp in data set [6] worked out at 6.6 ×10⁻⁶ cm/s. This molecule also registered a thermodynamic solubility at 16 h in data set [7] of 5 µM (≈ 1.9 µg/mL). Besides, the CLH in data set [30] is 1.6 L/h/kg. Moreover, the Ratio in data set [32] was 4.

The values above are taken from ChEMBL document CHEMBL2150988, “Preparation and optimization of new 4-(morpholin-4-yl)-(6-oxo-1,6-dihydropyrimidin-2-yl)amide derivatives as PI3Kβ inhibitors” (Bioorg Med Chem Lett, 2012).
